Neddyl block: inhibitors of cullin neddylation, primary screen, biochemical, TR-FRET, uHTS, NAE and Ubc12; NEDD8-conjugating enzyme Ubc12 (Homo sapiens) + NEDD8-activating enzyme E1 regulatory …; calls only at 25 µM; 360,000 compounds, 0.58% hits; AID 651699, 2012; in the data active = inhibition above about 36%
Target sequence (P61081 whole entry, looked up): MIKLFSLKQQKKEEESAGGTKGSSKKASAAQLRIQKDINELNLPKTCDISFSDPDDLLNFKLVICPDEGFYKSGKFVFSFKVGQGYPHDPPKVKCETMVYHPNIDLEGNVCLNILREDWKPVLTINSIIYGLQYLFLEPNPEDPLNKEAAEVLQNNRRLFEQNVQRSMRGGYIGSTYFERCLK
Target sequence (Q13564 whole entry, looked up): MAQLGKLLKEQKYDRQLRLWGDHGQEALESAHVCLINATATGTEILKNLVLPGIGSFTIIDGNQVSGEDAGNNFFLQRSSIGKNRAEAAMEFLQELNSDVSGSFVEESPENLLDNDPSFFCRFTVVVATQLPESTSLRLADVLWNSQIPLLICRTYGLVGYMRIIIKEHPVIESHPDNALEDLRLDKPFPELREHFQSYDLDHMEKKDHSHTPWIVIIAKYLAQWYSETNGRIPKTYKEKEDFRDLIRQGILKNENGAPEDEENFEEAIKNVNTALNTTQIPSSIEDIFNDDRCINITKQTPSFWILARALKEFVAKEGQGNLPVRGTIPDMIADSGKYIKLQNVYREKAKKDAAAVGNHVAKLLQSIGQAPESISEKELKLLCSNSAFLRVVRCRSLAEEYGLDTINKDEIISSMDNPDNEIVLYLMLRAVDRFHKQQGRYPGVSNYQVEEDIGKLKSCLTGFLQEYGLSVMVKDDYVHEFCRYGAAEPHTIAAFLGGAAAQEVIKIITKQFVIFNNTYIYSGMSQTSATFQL
VIM-2 inhibitor: VIM-2 metallo-beta-lactamase inhibitors, primary screen, biochemical, epi-absorbance readout, Pseudomonas aeruginosa enzyme | 290,000 compounds, 0.89% hits | AID 1527, 2009 | inhibition, % at 5.6 µM | purified VIM-2, nitrocefin hydrolysis, epi-absorbance fluorescence;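 active = inhibition above the mean of all tested compounds plus 3 SD, cutoff set per screening run, cut at about 7.5% in these data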;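 note: red hydrolysis product quenches plate fluorescence so inhibitors raise well fluorescence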
PolyA inhibitor: polyadenylation inhibitors in yeast reporter cells, primary screen, luminescence, S. cerevisiae; 300,000 compounds, 0.02% hits; activity score, % at 12 µM; S. cerevisiae SKY197-pL101 polyadenylation reporter, beta-gal luminescence; efflux-impaired pdr1/pdr3 knockout yeast; score 100 = 6 SD above DMSO; AID 1875, 2009;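 active = lowest replicate activity score at least 50, where 100 means six control SD above control mean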;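 note: yeast exposed to compound for 9 h at 30 °C; higher score means more reporter readthrough which indicates perturbed polyadenylation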
IMP-1 inh: IMP-1 metallo-beta-lactamase inhibitors, primary screen, biochemical, epi-absorbance readout, Pseudomonas aeruginosa enzyme; 290,000 compounds, 0.45% hits; purified IMP-1, nitrocefin hydrolysis, epi-absorbance fluorescence; metallo-beta-lactamase IMP-1 (Pseudomonas aeruginosa); inhibition, % at 5.6 µM;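 active = inhibition above the mean plus 3 SD of all compounds in the same screening run, cut at about 4.5% in these data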
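System: purified IMP-1; amount: IMP-1 0.2 nM before substrate addition; compound: single dose, 5.6 µM; times: 25 °C, 15 min preincubation, 25 min reaction; signal: Epi-absorbance via hydrolysed-nitrocefin quenching of white-plate fluorescence, 480/530 nm, EDTA stop; benchmarks: DMSO with and without IMP-1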
procasp3 activ: activators of human procaspase-3 D3A mutant, primary screen, biochemical, absorbance, PC-3 D3A mutant, single concentration | 330,000 compounds, 0.11% hits | recombinant procaspase-3 D3A, Ac-DEVD-pNA absorbance 405 nm | AID 463141, 2010 | activation, % at 8.5 µM;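 active = activation above the mean of all tested compounds plus 3 SD, cut at about 21% in these data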
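Assay system – Procaspase-3 D3A mutant · Benchmarks – DMSO low control, extra-enzyme high control · Technique – 405 nm absorbance of p-nitroaniline, reads at 0 and 120 min · Doses – 8.5 µM nominal · Measure – % activation between DMSO and enzyme-spiked controls · Also added – Ac-DEVD-pNA chromogenic peptide substrate · Schedule – 1 h compound preincubation, 2 h substrate hydrolysis at 25 °C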
procasp7 counter: procaspase-7 activators, primary screen, counter-screen for procaspase-3 activator project, biochemical, absorbance, HTS, human; Caspase-7 (Homo sapiens), P55210; recombinant procaspase-7, Ac-DEVD-pNA absorbance 405 nm; D23A/D198A/D206A triple mutant, cannot self-cleave; scale: DMSO 0, 5 µM enzyme 100; activation, % at 8.5 µM; 330,000 compounds, 0.093% hits; AID 463210, 2010;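 active = percent activation above the screen-wide mean plus 3 SD, cut at about 25% in these data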
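Assay system: Uncleavable procaspase-7 mutant enzyme | Input: 2 µM procaspase-7 mutant as dispensed | Timing: 1 h compound preincubation, 2 h substrate cleavage, 25 °C | Repeats: One well per compound | Control set: DMSO wells as 0%, DMSO with 5 µM added PC-7 as 100% | Technique: Epi-absorbance of released pNA at 405 nm, two timepoints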
Each line names hits and unclear results; the compound was inactive in the other large screens. In the library only some 1.7% were active in any assay of this set; here they are far more common.

O=C(O)C1=C[C@@H](c2ccc3c(c2)OCO3)C[C@@H](OCCCCO)O1	none
CCc1ccc(CN(C)C(=O)c2cc(COc3cccc4cnccc34)on2)cc1	none
Nc1c(/C=C2/C=CC(=O)C(O)=C2)c(=O)nc2sc(CC(=O)N3CCCC3)nn12	none
CC(NC(=O)C1=CC=CN2CCS(=O)(=O)N=C12)c1ccc(Cl)cc1Cl (stereo unspecified)	Neddyl block active (not shown: VIM-2 inhibitor, PolyA inhibitor, IMP-1 inh)
CCOC(=O)c1cnc(-n2nc(C)cc2C)nc1NC1CCCC1	VIM-2 inhibitor 8.4
CCOc1ccc(/C(O)=C2/C(=O)C(=O)N(c3nc(C)c(C)s3)C2c2ccco2)cc1 (stereo unspecified)	IMP-1 inh 5.5
COc1cc(C(=O)Nc2nnc(SCC(=O)NCC3CCCO3)s2)cc(OC)c1OC (stereo unspecified)	none
CCC1=NN2C(=N)/C(=C\c3ccc(OCCOc4ccc(NC(C)=O)cc4)c(OC)c3)C(=O)N=C2S1	VIM-2 inhibitor 10.2
O=C(N/N=C/c1ccccc1)c1c(O)c2ccccc2[nH]c1=O	PolyA inhibitor inconclusive
COc1ccc2cc3c(N)nn(C(=O)c4cccc(F)c4)c3nc2c1	none
COc1ccccc1/C=C/C=C1\Oc2c(ccc(O)c2CN2CCN(CCO)CC2)C1=O	IMP-1 inh 27
CC(C)(C)C(=O)Nc1ccc(C(=O)Nc2cc(NC(=O)c3ccc(NC(=O)C(C)(C)C)cc3)cc(C(=O)O)c2)cc1	none
O=C1CC(C(=O)Nc2nccs2)C(c2ccccc2)O1 (stereo unspecified)	none (no result: VIM-2 inhibitor, IMP-1 inh)
COc1cccc(N(C(=O)c2snc(C(N)=O)c2N)C(C(=O)NCC2CCCO2)c2cccs2)c1 (stereo unspecified)	none
O=C(Nc1ccc(Br)cc1)c1ccc(-n2cnnn2)cc1	none
O=C(c1cc(-c2ccncc2)nc2ccc(Cl)cc12)N1CCN(Cc2ccc3c(c2)OCO3)CC1	none
CCOC(=O)C1CC(=O)c2cc(OC)c(OC)cc2C1 (stereo unspecified)	Neddyl block active
C[C@H](CO)N1C[C@H](C)[C@@H](CN(C)S(C)(=O)=O)Oc2ccc(NC(=O)CCN3CCOCC3)cc2C1=O	procasp7 counter 26.7 (no result: VIM-2 inhibitor, PolyA inhibitor, IMP-1 inh)
COc1ccc(-c2nnc(-c3cccnc3)o2)cc1OC	none
Cc1ccc(S(=O)(=O)NC(=O)C2(C)CCN2C(=O)c2ccc(C(F)(F)F)nc2C)cc1 (stereo unspecified)	none (no result: VIM-2 inhibitor, PolyA inhibitor, IMP-1 inh, procasp3 activ, procasp7 counter)
c1ccc(C[n+]2cccc3c4ccccc4ccc32)cc1	Neddyl block active
O=C(N/N=C/c1ccc(-c2cccc([N+](=O)[O-])c2)o1)c1ccc([N+](=O)[O-])cc1	none
O=C(Nc1ccc(F)c(F)c1)c1cc(S(=O)(=O)N2CCN(c3ccccn3)CC2)ccc1F	IMP-1 inh 4.6
CC(C)(C)c1ccc(C(=O)Nc2cccc3c(=O)[nH][nH]c(=O)c23)cc1	IMP-1 inh 5.9 (not shown: Neddyl block)
CSc1nc2c(c(-c3ccc(O)cc3)c1C#N)CCC2	VIM-2 inhibitor 7.8
O=C1C(=O)N(Cc2ccncc2)C(c2ccccc2F)/C1=C(\O)c1ccc2c(c1)OCCO2 (stereo unspecified)	VIM-2 inhibitor 10.8
Cc1ccc(NC(=O)CSc2nc(=O)n(CCCN3CCOCC3)c3c2CCCC3)cc1	none (no result: VIM-2 inhibitor, IMP-1 inh)
Cn1c2ccccc2c2nnc(SCC(=O)NC3CCCC3)nc21	VIM-2 inhibitor 9.2
COc1ccccc1-n1c(C)cc(/C=C2/C(=N)N3C(=NC2=O)SN=C3S(C)(=O)=O)c1C	Neddyl block active
COc1ccccc1NC(=O)Nc1ccnn1C1CCCCC1	none
Cc1cc(NC(=O)C(C)C)ncc1NC(=O)c1cccc(F)c1	none
CCOC(=O)C1=C(C)NC(C)=C(C(=O)OCC)C1C(=O)OCC(=O)NCc1ccccc1	none (not shown: Neddyl block, VIM-2 inhibitor, PolyA inhibitor, IMP-1 inh)
CC(=Nc1ccccc1)c1sc2ccccc2c1O	Neddyl block active
O=C(Nc1nnc(-c2ccco2)s1)c1ccccc1	none
C=CCn1cnc2scc(-c3ccc(C)c(C)c3)c2c1=O	none
Cc1c(OCC(=O)N2CCC(C(=O)O)CC2)ccc2c3c(c(=O)oc12)CCC3	VIM-2 inhibitor 9.9
COc1ccc(/C(C)=N/NC(=O)c2cccc(S(=O)(=O)N3CCCC3)c2)c(O)c1	Neddyl block active (no result: VIM-2 inhibitor, IMP-1 inh)
O=C(CSc1nnc(-c2ccccc2Br)o1)N1CCN(C(=O)c2ccco2)CC1	none
CCCc1cc(=O)oc2cc(OCC(=O)NCC(O)c3ccccc3)ccc12 (stereo unspecified)	IMP-1 inh 42.2
CC(=O)Oc1ccc2occ(-c3ccccc3)c2c1	none
NNC(=O)c1nc[nH]c1C(=O)Nc1ccccn1	IMP-1 inh 7.6
COC(=O)c1sc(-c2cccs2)cc1N	IMP-1 inh 12.6
Cc1cc(=O)oc2cc(NC(=O)c3ccc(OC(F)F)cc3)ccc12	IMP-1 inh 8.7 (not shown: Neddyl block)
O=c1oc(-c2ccccc2)cc2ccccc12	none (no result: VIM-2 inhibitor, PolyA inhibitor, IMP-1 inh, procasp3 activ, procasp7 counter)
COc1ccc(CCn2c(=N)c(C(=O)NCc3ccco3)cc3c(=O)n4ccccc4nc32)cc1OC	none (no result: VIM-2 inhibitor, PolyA inhibitor, IMP-1 inh, procasp3 activ, procasp7 counter)
COc1ccc(-c2cc(C(=O)Nc3ccc(Br)cc3)no2)cc1	IMP-1 inh 20
CC(=O)Oc1cc2oc(=O)c3c(c2cc1Cl)CCC3	VIM-2 inhibitor 9.7 (not shown: Neddyl block)
Cc1cc(=O)oc2cc(NC(=S)NCc3ccccn3)ccc12	none
CN(C)C(CNC(=O)CCCN1C(=O)c2cccc3cccc(c23)C1=O)c1ccccc1 (stereo unspecified)	VIM-2 inhibitor 9.2
CCN(CC)C(=O)COc1ccc2c3c(c(=O)oc2c1C)CCCC3	VIM-2 inhibitor 8.0 (not shown: Neddyl block)
Cc1noc(C)c1CN1C(=O)c2ccccc2C1=O	IMP-1 inh 4.8
CC(=O)Oc1ccc(Cn2cnc3cc4ccccc4cc32)cc1	IMP-1 inh 5.5
Cc1ccc(NC(=O)c2c(-c3c(F)cccc3Cl)noc2C)cc1F	IMP-1 inh 41
Cc1nc2c(ccc3nc(NC(=O)c4ccc5c(c4)OCCO5)sc32)s1	none
CCNc1ccc(Br)cc(C(=O)/C=C/c2ccccc2Cl)c1=O	IMP-1 inh 11
CCCc1nnc(SCC(=O)Nc2ccc(OC)cc2)n1N	none
O=C(NCC1CCCCC1)c1cc2ccccc2cc1O	Neddyl block active
O=C(CN1C(=O)/C(=C/c2ccc(F)cc2)SC1=S)NC1CCS(=O)(=O)C1 (stereo unspecified)	IMP-1 inh 10.5
CC(C)(C)OC(=O)n1cccc1/C=C1\c2ccccc2C(=O)N1c1ccccc1	Neddyl block active (no result: VIM-2 inhibitor, PolyA inhibitor, IMP-1 inh, procasp3 activ, procasp7 counter)
COc1ccccc1/C=C1\SC(=S)N(C(C(=O)O)c2ccccc2)C1=O (stereo unspecified)	VIM-2 inhibitor 9.4

Screens from PubChem BioAssay.
